A short description of assay [1]: Her2 expression decrease, cell viability multiplex – SKBR3 breast tumor cells, AlphaScreen, ATP viability, primary screen (AID 461;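 active = Her2 level under about 52% in both replicate screens, with viability over 70% of control, limit read from the data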;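 as to Her2 level: lower value means less Her2 protein in the cells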;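 as to viability: percent of carrier control wells set as 100% viability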). To be noted: SKBR3 Her2 protein level, 18-24 h, measured here: SKBR3 viability, ATP luminescence, at 10 µM. (In general: Bead proximity is the source of the signal in Alpha formats.)
The target of assay [2] is Receptor tyrosine-protein kinase erbB-2 (Homo sapiens) (UniProt P04626). Described as above. To be noted: 18-24 h, at 10 µM, stronger effect = lower value.
Receptor tyrosine-protein kinase erbB-2 (Homo sapiens), sequence (P04626 whole entry, looked up): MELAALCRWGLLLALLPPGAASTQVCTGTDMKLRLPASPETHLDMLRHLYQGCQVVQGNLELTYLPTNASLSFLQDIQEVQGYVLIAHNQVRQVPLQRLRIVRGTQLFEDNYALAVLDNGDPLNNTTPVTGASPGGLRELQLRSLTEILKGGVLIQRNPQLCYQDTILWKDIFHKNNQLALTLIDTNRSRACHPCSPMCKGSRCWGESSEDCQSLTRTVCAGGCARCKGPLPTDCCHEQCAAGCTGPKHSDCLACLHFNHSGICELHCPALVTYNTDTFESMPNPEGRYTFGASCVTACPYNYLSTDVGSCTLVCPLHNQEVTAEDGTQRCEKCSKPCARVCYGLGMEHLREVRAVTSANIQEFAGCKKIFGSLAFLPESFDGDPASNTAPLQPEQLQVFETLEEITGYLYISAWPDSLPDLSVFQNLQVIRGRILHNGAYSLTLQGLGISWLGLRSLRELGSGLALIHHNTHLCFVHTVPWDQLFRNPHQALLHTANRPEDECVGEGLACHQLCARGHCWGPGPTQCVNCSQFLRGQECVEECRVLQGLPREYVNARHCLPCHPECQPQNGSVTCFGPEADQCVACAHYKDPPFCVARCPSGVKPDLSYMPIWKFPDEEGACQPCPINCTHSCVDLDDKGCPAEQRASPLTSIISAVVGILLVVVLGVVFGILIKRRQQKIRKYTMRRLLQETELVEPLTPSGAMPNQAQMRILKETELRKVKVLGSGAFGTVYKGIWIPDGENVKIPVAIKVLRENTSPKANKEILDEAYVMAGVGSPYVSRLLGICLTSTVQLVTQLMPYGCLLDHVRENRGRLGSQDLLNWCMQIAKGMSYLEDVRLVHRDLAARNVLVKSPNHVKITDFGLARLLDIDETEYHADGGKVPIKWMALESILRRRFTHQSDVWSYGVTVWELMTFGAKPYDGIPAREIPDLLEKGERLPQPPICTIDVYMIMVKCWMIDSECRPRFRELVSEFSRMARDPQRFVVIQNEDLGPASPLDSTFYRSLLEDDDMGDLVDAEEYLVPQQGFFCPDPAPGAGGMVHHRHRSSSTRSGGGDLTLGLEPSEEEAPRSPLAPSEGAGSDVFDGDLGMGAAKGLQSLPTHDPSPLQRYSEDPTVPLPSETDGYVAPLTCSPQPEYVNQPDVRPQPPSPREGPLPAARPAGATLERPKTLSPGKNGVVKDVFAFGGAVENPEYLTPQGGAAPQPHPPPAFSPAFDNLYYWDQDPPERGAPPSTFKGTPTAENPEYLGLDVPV
A short description of assay [3]: reduced viability of SK-BR-3 breast cancer cells – cell-based, 24 h, human, pilot screen (AID 572).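 Also: compound exposure lasted between 18 and 24 h rather than exactly 24 h; 100% = carrier-treated control wells.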 To be noted: SK-BR-3 viability, CellTiter-Glo luminescence, at 10 µM, stronger effect = lower value. On the technique in general: ATP-based viability assays read luminescence as a measure of living cells.
Assay [4] is described as follows: HUVEC growth inhibition – cell-based, human, primary screen (AID 575;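 active = viability at or below 30% in both replicate assays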;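 also: 100% = median of untreated cell wells with 0.1% DMSO on each plate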). To be noted: HUVEC proliferation, CellTiter-Glo luminescence, 72 h; at 10 µM; stronger effect = lower value. An outline of the steps:
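Material: primary human umbilical vein endothelial cells / Schedule: 72 h exposure, 37 °C, 5% CO2, 30 min RT equilibration / Signal: ATP-based CellTiter-Glo luminescent read / Read-out basis: percent of median DMSO-control luminescence / Control set: 32 DMSO-only cell-control wells (high), 32 MePR drug-control wells (low) per plate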

The nature of assay [5]: H69AR cell proliferation blockers – human, duplicate replicates, primary screen (AID 580;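 active = viability at or under a set limit in both replicates, limit being median viability minus 3 SD, cut at about 48% in these data, passing the limit was not always enough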;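 also: 100% = mean luminescence of untreated wells and 0% = no signal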). To be noted: H69AR lung tumor cells viability, ATP luminescence, 72 h; at 10 µM; stronger effect = lower value.
Assay [6] in a line: MRP1 drug-resistance reversers in H69AR cells – cell-based, doxorubicin co-treatment, pilot screen (AID 601;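 active = viability loss from added drug above about 55%, and viability with drug at most 40%, in both replicates, limit read from the data, passing the limit was not always enough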). To be noted: CellTiter-Glo, 72 h, at 10 µM; for differential viability (reversal): stronger effect = higher value.
Assay [7] can be described thus: yeast transport mutant growth inhibition pilot in 384-well plates, post-Golgi transport modulator project (AID 636; in the data active = inhibition above about 31%). To be noted: absorbance 615 nm, about 18 h, stronger effect = higher value.
The nature of assay [8]: growth suppression of yeast trafficking mutant, preliminary HTS, modulators of trafficking downstream of Golgi apparatus project, 1536-format plate, OD 615 nm (AID 637; in the data active = inhibition above about 30%). To be noted: yeast transport mutant growth, absorbance 615 nm, 18 h; stronger effect = higher value.
Where [9] appears, read: H69AR cells + 2 uM doxorubicin, measured here: viability with 2 uM doxorubicin, stronger effect = lower value.
Where [10] appears, read: H69AR cells, compound alone cytotoxicity.

SMILES strings stand for the structures. Active and inactive are the calls of the source.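 The calls were made as follows, unless noted: active = viability at or below 10% of carrier control in both of two separate runs; inconclusive = viability at or below 10% in only one of the two runs; inactive = the rest.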

As to `Cc1ccc(-c2nnn(CC(=O)N(CC3CCCO3)C(C(=O)NC(C)(C)C)c3ccc(F)cc3)n2)o1` (stereo not given), the viability (as a rule, a read-out of living cells in per cent, often relative to untreated cells) is 106% in assay [1]; 106% (inactive) in assay [3]; 100% (inactive) in assay [4]; 101% (inactive) in assay [5]; 97.4% in assay [6] (setting [9]); 101% in assay [6] (setting [10]). Further, in assay [2], the Her2 level was 96% (inactive). Besides, the differential viability (reversal) in assay [6] (H69AR cells + 2 uM doxorubicin) is 3.52% (inactive). Further, the inhibition (in general, the relative decrease from the control value, in per cent) in assay [7] was -1.07% (inactive); in assay [8], -4.03% (inactive).
Consider `CC(C)CNC(=O)C1CC(=O)OC12CCCCC2` (stereo not given), for which the viability in assay [1] was 100%; in assay [3], 100% (inactive); in assay [4], 112% (inactive); in assay [5] it was 113% (inactive); in assay [6] (setting [9]), 90.5%; in assay [6] (setting [10]) it was 113%. Besides, the Her2 level in assay [2] was 95% (inactive). The differential viability (reversal) in assay [6] (H69AR cells + 2 uM doxorubicin) is 22.3% (inactive). Also, the inhibition in assay [7] was -8.11% (inactive); in assay [8] it was 4.92% (inactive).
`O=C(Nc1ccc2c(c1)OCO2)C(c1ccc(Cl)cc1)N1CCN(C(=O)c2ccco2)CC1` (stereo not given): the viability in assay [1] is 71%; in assay [3], 71% (inactive); in assay [4], 103% (inactive); in assay [5], 91.4% (inactive); in assay [6] (setting [9]), 84.5%; in assay [6] (setting [10]) it was 91.4%. Also, the Her2 level in assay [2] is 80.5% (inactive). Besides, the differential viability (reversal) in assay [6] (H69AR cells + 2 uM doxorubicin) is 6.85% (inactive). For the same compound, the inhibition is -5.27% (inactive) in assay [7] and 2.3% (inactive) in assay [8].
For the compound `Cc1nnc(SCC(=O)N2CC(=O)Nc3ccccc32)n1-c1ccccc1`, the viability in assay [1] was 93%; in assay [3] it was 93% (inactive); in assay [4] it was 102% (inactive); in assay [5], 97% (inactive); in assay [6] (setting [9]), 94.3%; in assay [6] (setting [10]) it was 97%. Also, the Her2 level in assay [2] is 90% (inactive). Moreover, the differential viability (reversal) in assay [6] (H69AR cells + 2 uM doxorubicin) is 2.75% (inactive). In addition, the inhibition in assay [7] is -4.53% (inactive); in assay [8], 4.84% (inactive).
`COc1ccc(-n2nnnc2-c2cccc(OC)c2)cc1`: the viability in assay [1] was 102%; in assay [3], 102% (inactive); in assay [4], 45.3% (inactive); in assay [5] it was 34.5% (active); in assay [6] (setting [9]) it was 61.1%; in assay [6] (setting [10]) it was 34.5%. In addition, the Her2 level in assay [2] was 87.5% (inactive). For the same compound, in assay [6] (H69AR cells + 2 uM doxorubicin), the differential viability (reversal) is -26.5% (inactive). Moreover, the inhibition is -5.95% (inactive) in assay [7] and -1% (inactive) in assay [8].
For the compound `CCN(CC)CCCNC(=O)c1nn(-c2ccc(OC)cc2OC)c(=O)c2ccccc12`, the viability in assay [1] was 97%; in assay [3], 97% (inactive); in assay [4] it was 72.3% (inactive); in assay [5] it was 96.1% (inactive); in assay [6] (setting [9]) it was 97%; in assay [6] (setting [10]) it was 96.1%. In addition, the Her2 level in assay [2] is 103% (inactive). Further, the differential viability (reversal) in assay [6] (H69AR cells + 2 uM doxorubicin) was -0.935% (inactive). In addition, the figures for the inhibition in assay [7] and in assay [8] were -2.57% (inactive) and -7.46% (inactive), respectively.
Regarding `COC(=O)CSc1cc(C)nc(NC(C)=O)n1`, the viability was 93.5% in assay [1]; 93.5% (inactive) in assay [3]; 102% (inactive) in assay [4]; 101% (inactive) in assay [5]; 94.2% in assay [6] (setting [9]); 101% in assay [6] (setting [10]). For the same compound, the Her2 level in assay [2] is 83.5% (inactive). Moreover, the differential viability (reversal) in assay [6] (H69AR cells + 2 uM doxorubicin) is 6.47% (inactive). Further, the inhibition is -3.92% (inactive) in assay [7] and -0.95% (inactive) in assay [8].
In the case of `COCCn1nnnc1C(c1cccs1)N1CCN(c2cc(C)ccc2C)CC1` (stereo not given), the viability in assay [1] was 107%; in assay [3] it was 107% (inactive); in assay [4], 84.8% (inactive); in assay [5], 92.5% (inactive); in assay [6] (setting [9]) it was 90.1%; in assay [6] (setting [10]), 92.5%. The Her2 level in assay [2] is 84.5% (inactive). Also, the differential viability (reversal) in assay [6] (H69AR cells + 2 uM doxorubicin) is 2.44% (inactive). Also, the inhibition in assay [7] was 1.3% (inactive); in assay [8], 1.27% (inactive).
For `CCOC(=O)N1CCN(C(=O)c2ccc3nc4cc(Cl)ccc4c(=O)n3c2)CC1`, the viability in assay [1] is 91%; in assay [3], 91% (inactive); in assay [4] it was 96% (inactive); in assay [5], 91.1% (inactive); in assay [6] (setting [9]), 88.8%; in assay [6] (setting [10]), 91.1%. The Her2 level in assay [2] was 95% (inactive). The differential viability (reversal) in assay [6] (H69AR cells + 2 uM doxorubicin) was 2.21% (inactive). Further, the values for the inhibition in assay [7] and in assay [8] were -3.07% (inactive) and 2.1% (inactive), respectively.
On to `CCOC(=O)CSc1nc2sc(C)c(C)c2c(=O)n1C`, for which the viability in assay [1] is 104%; in assay [3], 104% (inactive); in assay [4], 85.4% (inactive); in assay [5], 94.2% (inactive); in assay [6] (setting [9]) it was 84.8%; in assay [6] (setting [10]), 94.2%. Moreover, in assay [2], the Her2 level is 69% (inactive). The differential viability (reversal) in assay [6] (H69AR cells + 2 uM doxorubicin) was 9.32% (inactive). In addition, the inhibition in assay [7] was -2.34% (inactive); in assay [8] it was -0.17% (inactive).
For the compound `FC(F)(F)c1cccc(N2CCN(Cc3cccnc3)CC2)c1`, the viability is 90.5% in assay [1]; 90.5% (inactive) in assay [3]; 101% (inactive) in assay [4]; 110% (inactive) in assay [5]; 84.9% in assay [6] (setting [9]); 110% in assay [6] (setting [10]). Further, the Her2 level in assay [2] is 99.5% (inactive). Besides, in assay [6] (H69AR cells + 2 uM doxorubicin), the differential viability (reversal) was 25.3% (inactive). Moreover, the inhibition was -0.4% (inactive) in assay [7] and -1.61% (inactive) in assay [8].
`Cc1ccc(-c2nnn(CC(=O)N(Cc3ccco3)C(C(=O)NC(C)(C)C)c3cccs3)n2)o1` (stereo not given): the viability in assay [1] was 119%; in assay [3], 119% (inactive); in assay [4] it was 89.1% (inactive); in assay [5], 95.9% (inactive); in assay [6] (setting [9]) it was 89.8%; in assay [6] (setting [10]), 95.9%. Besides, in assay [2], the Her2 level is 81% (inactive). Further, the differential viability (reversal) in assay [6] (H69AR cells + 2 uM doxorubicin) was 6.13% (inactive). The inhibition is 0.4% (inactive) in assay [7] and -4.1% (inactive) in assay [8].
For the compound `COc1cccc(OC)c1OCCNCCO`, the viability in assay [1] was 126%; in assay [3], 126% (inactive); in assay [4], 85.7% (inactive); in assay [5], 96% (inactive); in assay [6] (setting [9]) it was 84.8%; in assay [6] (setting [10]) it was 96%. Also, the Her2 level in assay [2] was 98% (inactive). In addition, the differential viability (reversal) in assay [6] (H69AR cells + 2 uM doxorubicin) was 11.2% (inactive). The inhibition in assay [7] was -1.82% (inactive); in assay [8], 0.33% (inactive).
For the compound `CCOCCCNC(=O)C1CCC(=O)N1CCc1ccccc1` (stereo not given), the viability in assay [1] is 100%; in assay [3], 100% (inactive); in assay [4], 84.7% (inactive); in assay [5] it was 98.3% (inactive); in assay [6] (setting [9]), 111%; in assay [6] (setting [10]), 98.3%. The Her2 level in assay [2] was 95.5% (inactive). The differential viability (reversal) in assay [6] (H69AR cells + 2 uM doxorubicin) was -12.8% (inactive). For the same compound, the inhibition in assay [7] was -3.42% (inactive); in assay [8], -5.32% (inactive).

The values above are taken from PubChem BioAssay.
